Experimental data published in PubChem BioAssay AID504346 (Broad Institute, 2011).
Calls of active or inactive are those of the source.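 How the source made its calls: active means fitted curve reaches 10% of the positive control caspase activation at or below the top valid tested dose; inactive means signal shifts the opposite way, plus the rest.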

System: not listed separately
Experiment: apoptosis induction in MEWO without priming – cell-based, human MEWO, caspase luminescence, dry powder, set 3, counter-screen for Bcl2-A1 inhibitor project, dose response (AID 504346)
Conditions: MEWO unprimed cells, caspase-Glo luminescence, 3 h; at 35 µM (top of the series)
Outline: (§1)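 Assay system – unprimed human MEWO cells engineered to express A1 · Input – 2500 cells per well · Buffer or medium – RPMI-1640 plus 10% FBS · Schedule – 3 h compound at 37 °C, 1 h reagent at RT · Detection – CaspaseGlo luminescence, reagent diluted 1:1 in 50 mM HEPES · Evaluation – caspase activation level per well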

| Compound | caspase activation |
| --- | --- |
| COc1ccc(CCNc2nc(N3CCCC3)nc(N3CCCC3)n2)cc1OC | 0.039% (inactive) |
| Cc1ccc(Sc2c(Sc3ccc(C)cc3)c3ccccc3n(C)c2=O)cc1 | 0.838% (inactive) |
| O=c1[nH]c2ccccc2c(O)c1[N+](=O)[O-] | -0.15% (inactive) |
| COc1ccc(N2CCN(c3nc(NCCc4ccc(OC)c(OC)c4)nc(N4CCOCC4)n3)CC2)cc1 | -0.115% (inactive) |
| COc1nc2ccccc2c(Cl)c1[N+](=O)[O-] | 0.103% (inactive) |
| Cn1c(=O)c(Sc2ccccn2)c(Sc2ccccn2)c2ccccc21 | -0.272% (inactive) |
| Cc1ccc(Sc2c([N+](=O)[O-])c(=O)n(Cc3ccccc3)c3ccccc23)cc1 | 0.173% (inactive) |
| Cc1ccc(S(=O)(=O)c2c([N+](=O)[O-])c(=O)n(C)c3ccccc23)cc1 | 2.24% (inactive) |
| COc1nc2ccccc2c(Sc2ccc(C)cc2)c1[N+](=O)[O-] | 0.891% (inactive) |
| CCn1c(=O)c([N+](=O)[O-])c(Sc2ccc(C)cc2)c2ccccc21 | 2.11% (inactive) |
| Cc1ccc(Sc2c(Sc3ccc(C)cc3)c3ccccc3n(Cc3ccccc3)c2=O)cc1 | 0.136% (inactive) |
| CCn1c(=O)c([N+](=O)[O-])c(Cl)c2ccccc21 | 5.44% (inactive) |
| Cc1ccc(Sc2c([N+](=O)[O-])c(=O)n(C)c3ccccc23)cc1 | 1.27% (inactive) |
| COc1c([N+](=O)[O-])c(=O)n(C)c2ccccc12 | -0.158% (inactive) |
| CCn1c(=O)c(Sc2ccc(C)cc2)c(Sc2ccc(C)cc2)c2ccccc21 | 1.36% (inactive) |
| COCCn1c(=O)c([N+](=O)[O-])c(Sc2ccc(C)cc2)c2ccccc21 | 1.99% (inactive) |
| COCCn1c(=O)c(Sc2ccc(C)cc2)c(Sc2ccc(C)cc2)c2ccccc21 | 1.05% (inactive) |
| C/C(=N\Nc1nc(N2CCCCC2)nc(N2CCCCC2)n1)c1ccc(F)cc1 | -0.441% (inactive) |
| Cn1c(=O)c([N+](=O)[O-])c(Cl)c2ccccc21 | 8.42% (inactive) |
| Cn1c(=O)c([N+](=O)[O-])c(Sc2ccccn2)c2ccccc21 | 3.69% (inactive) |
| COc1ccc(CCNc2nc(N3CCOCC3)nc(N3CCOCC3)n2)cc1OC | 0.746% (inactive) |
| O=C(COc1ccc(Cl)cc1Cl)NNc1nc(N2CCOCC2)nc(N2CCOCC2)n1 | -0.692% (inactive) |

System: MEWO unprimed cells, caspase-Glo luminescence, 3 h
Experiment: as above
Conditions: not given
Outline: as §1

| Compound | AC10 |
| --- | --- |
| COCCn1c(=O)c([N+](=O)[O-])c(Cl)c2ccccc21 | > 35 µM (inactive) |
| O=c1c([N+](=O)[O-])c(Cl)c2ccccc2n1Cc1ccccc1 | 33.6 µM |
| Cn1c(=O)c([N+](=O)[O-])c(S(C)(=O)=O)c2ccccc21 | > 35 µM (inactive) |
| O=c1[nH]c2ccccc2c(Cl)c1[N+](=O)[O-] | > 35 µM (inactive) |
| CC1(C)CCC(c2ccc(Cl)cc2)=C(CN2CCN(c3ccc(C(=O)NS(=O)(=O)c4ccc(N[C@H](CCN5CCOCC5)CSc5ccccc5)c(S(=O)(=O)C(F)(F)F)c4)cc3)CC2)C1 | 3.09 µM |
